Assay results from different studies.
Compare with care: the assays were run in different laboratories.
Target: Myosin light chain kinase family member 4 (MYLK4, Homo sapiens, UniProt Q86YV6)
Residues used in one study (Q86YV6 1-388): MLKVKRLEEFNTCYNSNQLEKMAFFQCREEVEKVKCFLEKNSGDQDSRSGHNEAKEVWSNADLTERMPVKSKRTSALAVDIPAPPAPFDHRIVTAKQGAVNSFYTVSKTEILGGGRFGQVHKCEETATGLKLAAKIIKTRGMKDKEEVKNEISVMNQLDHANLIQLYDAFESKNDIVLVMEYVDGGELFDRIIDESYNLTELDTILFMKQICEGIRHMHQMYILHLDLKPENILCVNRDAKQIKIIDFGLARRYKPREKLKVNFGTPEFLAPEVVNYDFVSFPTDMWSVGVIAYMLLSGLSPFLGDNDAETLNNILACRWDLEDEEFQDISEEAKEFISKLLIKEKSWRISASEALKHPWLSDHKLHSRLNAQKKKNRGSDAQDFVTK

c1cncc(-c2cccc(Nc3nccc(NC4CCCCC4)n3)c2)c1 — remaining binding (binding; competition with immobilised ligand; 10 µM): 51%
CC1CCCN1c1nccc(-c2cnn3ncccc23)n1 (stereo not shown) — remaining binding (binding; 1 µM): 100%
O=C(c1ccc(Nc2ncc(Cl)c(-c3cc4ccccc4s3)n2)cc1)N1CCC(N2CCCC2)CC1 — remaining binding (binding; competition with immobilised ligand; 1 µM): 0.1%
N[C@@H]1CCN(c2nccc(-c3cnn4ncccc34)n2)C1 — remaining binding (binding; 1 µM): 100%
C[C@H](c1cccc(C#N)c1)n1cc(Cl)cc(C(N)=O)c1=N — remaining binding (cell-free assay; competition with immobilised ligand; 1 µM): 100%
COc1ccnn2ncc(-c3ccnc(N(C)C)n3)c12 — remaining binding (binding; 1 µM): 100%
COc1ccc2c(c1)O[C@@H](c1ccc(OC)c(OC)c1)C[C@H]2NC(=O)C1(c2ccc3c(c2)OC(F)(F)O3)CC1 — remaining binding (cell-free assay; competition with immobilised ligand; 1 µM): 97%
Nc1ncc2c(n1)-c1c([nH]c3ccc(C#CC4CC4)cc13)CCCC2 — remaining binding (binding; competition with immobilised ligand; 1 µM): 83%
CCN1CCN(Cc2ccc(C(=O)Nc3ccc(C)c(Oc4ccc5c(c4)CC(=O)N5)c3)cc2C(F)(F)F)CC1 — remaining binding (binding; competition with immobilised ligand; 1 µM): 84%
O=S(=O)(NC1CCC(c2cc(F)ccc2F)(S(=O)(=O)c2ccc(Cl)cc2)CC1)C(F)(F)F (stereo not shown) — remaining binding (cell-free assay; competition with immobilised ligand; 1 µM): 100%
COc1cnc(Nc2cccc(S(N)(=O)=O)c2)nc1N1CCN(c2ccccc2)CC1 — remaining binding (binding; competition with immobilised ligand; 1 µM): 100%
O=C(NCC1CCOCC1)c1n[nH]cc1NC(=O)c1c(F)cccc1F — remaining binding (binding; competition with immobilised ligand; 1 µM): 100%
CN(C)c1nccc(-c2cnn3ncccc23)n1 — remaining binding (binding; 1 µM): 88%
CNC(=O)[C@@H]1CC[C@@H](n2c(-c3ccc4cnccc4c3)nc3ccc(C(=O)NCc4cccc(C(N)=O)c4)cc32)C1 — remaining binding (binding; competition with immobilised ligand; 1 µM): 100%
O=C(c1ccc(Nc2nccc(-c3cc4ccccc4s3)n2)cc1)N1CCC(N2CCCC2)CC1 — remaining binding (binding; competition with immobilised ligand; 1 µM): 0.1%
Nc1cnc(N2CCc3cc(S(=O)(=O)Nc4c(F)cc(Cl)cc4F)cc(N4CCCC4=O)c32)nc1 — remaining binding (cell-free assay; competition with immobilised ligand; 1 µM): 100%
Cc1cnc(Nc2ccc(C(=O)N3CCC(N4CCCC4)CC3)cc2)nc1-c1cc2ccccc2s1 — remaining binding (binding; competition with immobilised ligand; 1 µM): 0%
CN(C)c1ncc(F)c(-c2cnn3ncccc23)n1 — remaining binding (binding; 1 µM): 100%
COc1cccc(CNC(=O)c2nc3scc(COCc4ccc(C(=O)O)cc4)c3c(=O)[nH]2)c1 — remaining binding (cell-free assay; competition with immobilised ligand; 1 µM): 100%
